The nature of experiment [1]: inhibitors of TNFa-induced NFkB p65 translocation, primary screen, imaging, HUVEC, MLSMR starter and 10KST1 sets (AID 438;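 active = inhibition above 20% together with a positive visual image hit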;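 note: compound added about 3h40 before a 20 min TNFalpha stimulation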;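 for inhibition: signal is the nuclear over cytoplasmic p65 intensity ratio per well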). To be noted: HUVEC TNFa-induced p65 nuclear translocation; cell count: measured here: nuclei count (cytotoxicity indicator), at 2.08 µM; inhibition: at 2 µM, stronger effect = higher value, 0% TNFa-plus-vehicle, 100% no-TNFa wells.
The nature of experiment [2]: inhibitors of E-selectin induction by TNFa, primary screen, imaging, HUVEC, immunofluorescence, MLSMR starter and 10KST1 sets (AID 487).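 For inhibition: signal is fraction of cell area covered by stained E-selectin grains.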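 For nuclei count: 100% = median nuclei count of all wells on the same plate.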 The note with it: HUVEC TNFalpha-induced E-selectin immunofluorescence imaging, at 2 µM; inhibition: stronger effect = higher value; nuclei count: measured here: cell number, toxicity.
A short description of experiment [3]: DUSP6 inhibitors restoring Erk phosphorylation by chemical complementation, primary imaging in DUSP6-transfected HeLa (AID 609;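 active = compounds giving at least 50% inhibition in the cell-based MKP-3 phosphatase rescue imaging test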;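 for inhibition: phospho-Erk level distribution per well compared with pooled transfected vehicle control wells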). To be noted: HeLa MKP-3 transfected, phospho-Erk imaging KS statistic, at 10 µM, cells stimulated with TPA for 15 min.
The target of experiment [4] is Dual specificity protein phosphatase 6 (Homo sapiens) (UniProt Q16828). Described as above. The note with it: HeLa MKP-3 transfected, phospho-Erk imaging KS statistic; at 10 µM; stronger effect = higher value; cells stimulated with TPA for 15 min.
Sequence of Dual specificity protein phosphatase 6 (Homo sapiens) (Q16828 whole entry, looked up): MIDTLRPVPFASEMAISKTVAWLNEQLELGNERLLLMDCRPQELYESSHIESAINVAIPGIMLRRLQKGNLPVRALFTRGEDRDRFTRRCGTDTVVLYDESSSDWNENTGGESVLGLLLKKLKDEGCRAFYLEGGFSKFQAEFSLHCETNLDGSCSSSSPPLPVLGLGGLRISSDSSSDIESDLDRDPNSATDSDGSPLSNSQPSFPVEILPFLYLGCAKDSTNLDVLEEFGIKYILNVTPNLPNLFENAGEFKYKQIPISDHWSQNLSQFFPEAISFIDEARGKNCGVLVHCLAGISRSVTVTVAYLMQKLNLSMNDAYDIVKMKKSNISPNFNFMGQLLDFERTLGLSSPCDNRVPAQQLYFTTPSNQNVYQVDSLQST
Experiment [5] has as its target Voltage-gated potassium channel subunit beta-2 (Rattus norvegicus) (UniProt P62483). Description: KvBeta enzyme negative modulators, primary screen, biochemical, NADPH fluorescence (AID 622;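 active = fluorescence slope higher than the sample average by over 3 SD, cut at about -0.22 in these data, passing the limit was not always enough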;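 note: slope of raw intensity against log time taken from 70 to 1610 s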). The note with it: recombinant KvBeta, 4-cyanobenzaldehyde reduction, at 10 µM, stronger effect = higher value.
For experiment [6] the target is unchanged. Nature of the experiment: KvBeta positive modulators, primary screen, biochemical, NADPH fluorescence (AID 623;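 active = NADPH fluorescence slope more negative than the mean of all samples by about 3 SD, 99.7% confidence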;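 note: fluorescence intensity change per second fitted from 20 to 320 s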). The note with it: Recombinant KvBeta, NADPH fluorescence decrease slope, 10 min; at 10 µM; stronger effect = lower value.
Experiment [7] concerns the target Muscarinic acetylcholine receptor M4 (Homo sapiens) (UniProt P08173). Nature of the experiment: compounds altering M4/GIRK thallium flux, either direction, primary screen, M4 allosteric agonist project, cell-based, HEK293 M4/GIRK, BTC-AM (AID 625;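 active = fluorescence slope after compound addition differing from the mean of all tested samples at 99.7% confidence, mostly higher but some lower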;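 note: thallium influx through GIRK channels coupled to M4 in HEK293 cells with BTC-AM dye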). To be noted: at 10 µM, actives lie on both sides. Put shortly:
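System: HEK293 cells with M4 receptor and GIRK channels | Incubation: Cells overnight at 37 °C, BTC-AM loading 1 h, reads 2 min total | Technique: Kinetic BTC-AM fluorescence sampled at 1 Hz, 10 s pre-addition baseline | Measure: Post-addition slope, 15–24 s, of baseline-normalized fluorescence | Control set: Carbachol positive, DMSO negative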

A short description of experiment [8]: inhibitors of larval lipid processing in zebrafish, primary screen, whole organism, PED6 fluorescence, gall bladder and intestine (AID 686;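 active = a full or partial loss of lipid-probe fluorescence in the fish gall bladder, intestine or both, judged by eye; inactive = no fluorescence loss, or compound toxic to the fish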;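 note: larvae 5 to 7 days old with five fish per well; signal comes from phospholipase A2 cleavage of quenched PED6 carried via bile; overnight exposure to compound and PED6 before scoring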). The note with it: Zebrafish larvae PED6 lipid processing, fluorescence scoring; screened at 20 µM (by protocol). Put shortly: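 Test system – live zebrafish larvae aged 5-7 days, whole organism · Buffer or medium – E3 fish medium · Reagent – quenched phospholipase substrate PED6, 100 nM final, ingested by larvae · Doses – 20 µM single dose · Incubation – overnight compound and PED6 incubation · Technique – visual fluorescence microscopy scoring of gall bladder, gut · Read-out basis – visual per-well fluorescence inhibition score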

The nature of experiment [9]: inhibitors of Chlamydomonas gravitaxis, primary screen, whole organism, Chlamydomonas reinhardtii, WT vs cilia-less mutant, absorbance, 96-well (AID 463189;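 active = inhibition at or above 50% relative to wild type and mutant plate controls; inactive = inhibition below 50%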;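 note: 0% = wild type cc124 cells in DMSO and 100% = ciliumless bld1 mutant cells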). The note with it: OD600 absorbance, 2 days, at 10 µM, stronger effect = higher value.
Where [10] appears, read: measured here: cell density z-score.
Where [11] appears, read: measured here: nuclear c-Myc green intensity z-score.
The mark [12] stands for this setting: measured here: nuclear pErk red intensity z-score, stronger effect = higher value.

Consider seven compounds from PubChem BioAssay.

Active and inactive are the calls of the source.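 Rule for the calls, unless noted: active = visually confirmed hit in the image check and inhibition above 20%; inconclusive = visually confirmed hit but inhibition not above 20%; inactive = no visual hit in the image check.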

Sequence of Muscarinic acetylcholine receptor M4 (Homo sapiens) (P08173 whole entry, looked up): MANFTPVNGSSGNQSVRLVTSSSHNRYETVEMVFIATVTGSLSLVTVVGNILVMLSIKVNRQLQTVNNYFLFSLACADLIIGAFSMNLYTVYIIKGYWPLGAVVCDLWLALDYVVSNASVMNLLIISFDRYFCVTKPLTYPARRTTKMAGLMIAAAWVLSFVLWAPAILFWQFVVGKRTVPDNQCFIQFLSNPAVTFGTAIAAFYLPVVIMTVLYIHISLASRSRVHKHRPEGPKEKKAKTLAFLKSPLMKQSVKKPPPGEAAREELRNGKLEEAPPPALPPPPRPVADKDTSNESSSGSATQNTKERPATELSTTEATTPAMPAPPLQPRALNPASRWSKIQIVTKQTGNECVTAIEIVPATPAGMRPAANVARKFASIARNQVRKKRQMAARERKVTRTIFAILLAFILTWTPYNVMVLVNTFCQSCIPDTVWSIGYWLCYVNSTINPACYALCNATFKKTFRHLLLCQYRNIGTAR
Sequence of Voltage-gated potassium channel subunit beta-2 (Rattus norvegicus) (P62483 whole entry, looked up): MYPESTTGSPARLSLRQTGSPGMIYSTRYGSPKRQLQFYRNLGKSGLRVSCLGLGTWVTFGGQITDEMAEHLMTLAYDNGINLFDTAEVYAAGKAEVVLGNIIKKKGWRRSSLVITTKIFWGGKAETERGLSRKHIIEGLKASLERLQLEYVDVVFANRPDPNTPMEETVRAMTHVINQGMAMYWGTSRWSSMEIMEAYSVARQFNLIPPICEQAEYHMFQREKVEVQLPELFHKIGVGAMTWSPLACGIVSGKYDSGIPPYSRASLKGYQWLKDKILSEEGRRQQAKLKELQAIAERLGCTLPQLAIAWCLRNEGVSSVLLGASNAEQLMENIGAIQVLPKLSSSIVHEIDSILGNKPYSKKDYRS

Regarding `COc1ccccc1NC(=O)Nc1nnc(C(C)C)s1`, the cell count in experiment [1] was 702. In addition, the inhibition was -3.3% (inactive) in experiment [1], -24.3% (inactive) in experiment [2], -5.81% (inactive) in experiment [4] and 3.73% (inactive) in experiment [9]. In experiment [2], this compound showed a nuclei count of 157%. Moreover, the values for the z-score in experiment [3] (setting [10]), in [3] (setting [11]) and in [3] (setting [12]) were -0.239, -0.311 and 0.0371, respectively. The results for the fluorescence slope in experiment [5] and in [7] were -0.476 (inactive) and 0.00885 (inactive), respectively. The NADPH fluorescence slope in experiment [6] was -1.2e-05 (inactive). The compound was called inactive in experiment [8].
For `O=C1CC(NCc2ccncc2)C(=O)N1c1ccc(Cl)cc1` (stereo unspecified), the cell count in experiment [1] worked out at 479. Moreover, the inhibition is 2.2% (inactive) in experiment [1], -20.1% (inactive) in experiment [2], 2.71% (inactive) in experiment [4] and 25.9% (inactive) in [9]. In experiment [2], this compound returned a nuclei count of 150%. For the same compound, the z-score is 0.96 in [3] (setting [10]), -0.274 in [3] (setting [11]) and -0.794 in experiment [3] (setting [12]). Moreover, the fluorescence slope in experiment [5] is -0.464 (inactive); in [7] it was 0.00465 (inactive). Moreover, the NADPH fluorescence slope in [6] is -3.3e-05 (inactive). Moreover, in experiment [8], the call was inactive.
As for `CC(C)OCCCn1c(=N)c(C(N)=S)cc2c(=O)n3ccccc3nc21`, the cell count in experiment [1] was found to be 619. The inhibition in experiment [1] is -7.9% (inactive); in experiment [2] it was -3% (inactive); in experiment [4], 17.7% (inactive); in experiment [9], 22.8% (inactive). The same compound yielded a nuclei count in experiment [2] of 149%. Further, the z-score in experiment [3] (setting [10]) is 1.16; in experiment [3] (setting [11]) it was -1.47; in experiment [3] (setting [12]), -1.15. Besides, the fluorescence slope was -0.454 (inactive) in [5] and 0.00453 (inactive) in experiment [7]. Further, in experiment [6], the NADPH fluorescence slope was -4.1e-05 (inactive). For the same compound, the outcome in experiment [8] was inactive.
As to `CCOc1ccc(N=C2C(=O)N(CN3CCOCC3)c3ccccc32)cc1`, the cell count in experiment [1] is 653. The inhibition is -4.3% (inactive) in experiment [1], -371% (inactive) in experiment [2], 10.1% (inactive) in experiment [4] and 9.3% (inactive) in [9]. The compound further returned a nuclei count in experiment [2] of 156%. For the same compound, the figures for the z-score in experiment [3] (setting [10]), in [3] (setting [11]) and in [3] (setting [12]) were 0.894, -0.754 and -0.416, respectively. In addition, the values for the fluorescence slope in experiment [5] and in experiment [7] were -0.486 (inactive) and 0.00278 (inactive), respectively. Besides, in [6], the NADPH fluorescence slope was -7.9e-05 (inactive). Further, in [8], the compound was classed as inactive.
Consider `Nc1c2c(nc3ccccc13)N(C1CCCCC1)CC2`, for which, in experiment [1], the cell count worked out at 670. Further, the inhibition was 21.3% (inactive) in experiment [1], 7.4% (inactive) in experiment [2], -15.1% (inactive) in experiment [4] and 62.2% (active) in [9]. The compound further gave a nuclei count in [2] of 98.7%. Also, the z-score is -0.086 in experiment [3] (setting [10]), 0.000792 in experiment [3] (setting [11]) and -0.245 in experiment [3] (setting [12]). Moreover, the fluorescence slope in experiment [5] is -0.46 (inactive); in experiment [7], 0.00444 (inactive). The NADPH fluorescence slope in [6] was -2.9e-05 (inactive). Further, the compound was called inactive in experiment [8].
As to `CCCCc1nc2sc3c(c2c(=O)[nH]1)CCC3`, the cell count in experiment [1] is 691. Besides, the inhibition in experiment [1] is 3.3% (inactive); in experiment [2], 8% (inactive); in experiment [4], -9.53% (inactive); in [9], 34.8% (inactive). In experiment [2], this compound had a nuclei count of 129%. Further, the z-score is -0.915 in experiment [3] (setting [10]), 0.812 in experiment [3] (setting [11]) and -0.126 in experiment [3] (setting [12]). In addition, the fluorescence slope is -0.421 (inactive) in experiment [5] and 0.00621 (inactive) in [7]. In addition, the NADPH fluorescence slope in experiment [6] is -4e-05 (inactive). Moreover, the result in experiment [8] was inactive.
As for `CCOC(=O)c1c(C)n(C)c2ccc(O)c(CN3CCCCC3)c12`, the cell count in experiment [1] came out at 616. The inhibition was 9.7% (inactive) in experiment [1], -7.7% (inactive) in experiment [2], -15.1% (inactive) in experiment [4] and 22.8% (inactive) in experiment [9]. The nuclei count in [2] came out at 92.8%. The z-score in experiment [3] (setting [10]) was -0.792; in experiment [3] (setting [11]), 0.194; in [3] (setting [12]), -0.0734. The fluorescence slope is -0.442 (inactive) in experiment [5] and 0.00334 (inactive) in experiment [7]. Besides, the NADPH fluorescence slope in experiment [6] was -3.9e-05 (inactive). In addition, the call in experiment [8] was inactive.

As a reminder, the inhibition is the drop in the measured response relative to a control, in per cent.
